Screening results deposited in PubChem by several laboratories.
A3A deaminase: human APOBEC3A DNA deaminase inhibition | P31941 | recombinant A3A, FAM/TAMRA ssDNA deamination fluorescence | inhibition, % at 20 µM | 330,000 compounds, 0.41% hits | AID 493011;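 active means at least 40% inhibition at 20 µM here, with at most 30% in a related deaminase screen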
Target sequence (P31941 whole entry, looked up): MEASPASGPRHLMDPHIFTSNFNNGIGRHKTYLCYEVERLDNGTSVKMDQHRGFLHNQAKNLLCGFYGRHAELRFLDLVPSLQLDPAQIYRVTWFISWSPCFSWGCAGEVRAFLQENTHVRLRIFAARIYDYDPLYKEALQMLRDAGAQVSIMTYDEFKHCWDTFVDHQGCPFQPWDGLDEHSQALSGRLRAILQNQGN
APOBEC3G inh: inhibitors of human APOBEC3G DNA deaminase. AID 493012. 330,000 compounds, 0.28% hits. recombinant A3G, ssDNA deamination FAM/TAMRA fluorescence. inhibition, % at 20 µM;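 active means inhibition of at least 40% at 20 µM, with no more than 30% in the related APOBEC3A deaminase screen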
CAL PDZ FP-1: inhibitors of human CAL PDZ peptide binding; 300,000 compounds, 0.92% hits; Q9HD26; purified CAL PDZ, TMR-peptide fluorescence polarization, 1 h; AID 602252; inhibition, % at 24.9 µM;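 active means mean inhibition of at least 30% with at least half of replicates also reaching 30%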
Keap1-Nrf2 PPI: inhibitors of human Keap1-Nrf2 protein-protein interaction; Q14145; Keap1 Kelch-Nrf2 peptide fluorescence polarization, 1536-well; inhibition, % at 9.4 µM; 340,000 compounds, 0.15% hits; AID 504523; in the data active means inhibition above about 12%;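 further: human Keap1 Kelch domain with fluorescein labeled Nrf2 9mer peptide probe; higher means more block of Keap1 binding to Nrf2 peptide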
C-LANA FP: blocks KSHV LANA C-terminal domain binding to DNA. MBP-C-LANA/FAM-LBS DNA binding, fluorescence polarization. inhibition, % at 9 µM. 340,000 compounds, 0.078% hits;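 active means highest replicate inhibition at or above 60% at 9 µM, even if other replicates fall short; inactive means all replicates below 60% inhibition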
CAL PDZ FP-2: human CAL PDZ-peptide interaction inhibition. Q9HD26. purified CAL PDZ, TMR-peptide fluorescence polarization, 1 h. inhibition, % at 20 µM. 330,000 compounds, 0.02% hits. AID 504414;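 active means highest replicate inhibition of at least 40%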
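Test system: purified CerCALP PDZ construct; Compound dosing: one concentration, 20 µM compound; Also added: TMR-labelled reporter peptide T*-PRC34 bound in PDZ groove; Read-out: inhibition from polarization loss; Controls: unlabelled peptide and DMSO controls; Signal: FP readout, S and P plane fluorescence; Incubation: 1 h at RT.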
A3A conf: confirmation of human APOBEC3A DNA deaminase inhibitors. shares compounds with A3A deaminase. recombinant A3A, ssDNA deaminase UDG fluorescence assay. inhibition, % at 20 µM. 1,400 compounds, 63% hits. AID 493151;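 active means inhibition reaching a set limit, 80% of the first screen's cutoff, at 20 µM in any replicate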
UDG A3A counter: inhibits UDG, flagging false APOBEC3A inhibitors; 1,000 tested, under 10 active; UDG counterscreen, FAM/TAMRA uracil oligo fluorescence; inhibition, % at 20 µM; shares compounds with A3A deaminase; call rule not given here
Hits are given with their value. Hits are enriched below; roughly 1.7% of the tested compounds scored in any of these assays.

Results for CCOP(=O)(OCC)C1(O)C(=O)Nc2ccccc21 (stereo not given) ?
A3A deaminase: inactive; APOBEC3G inh: inactive; CAL PDZ FP-1: inactive; Keap1-Nrf2 PPI: inactive; C-LANA FP: inactive; CAL PDZ FP-2: inactive

How did CC1CCCC(C2(O)C(=O)Nc3ccccc32)C1=O (stereo not given) do in these assays?
A3A deaminase: 68; APOBEC3G inh: inactive; CAL PDZ FP-1: inactive; Keap1-Nrf2 PPI: inactive; C-LANA FP: inactive; CAL PDZ FP-2: inactive; A3A conf: 74; UDG A3A counter: inactive

What do the screens show for `C[n+]1ccc(-c2ccncc2)cc1`?
A3A deaminase: 74; APOBEC3G inh: inactive; CAL PDZ FP-1: inactive; Keap1-Nrf2 PPI: inactive; C-LANA FP: inactive; CAL PDZ FP-2: inactive; A3A conf: 77; UDG A3A counter: inactive

How did Cc1ccc2c(c1Cl)NC(C(=O)O)C1CC(Sc3ccccc3[N+](=O)[O-])C(Cl)C21 (stereo not given) do in these assays?
A3A deaminase: 41; APOBEC3G inh: inactive; CAL PDZ FP-1: inactive; Keap1-Nrf2 PPI: inactive; C-LANA FP: inactive; CAL PDZ FP-2: inactive; A3A conf: inactive

How did CCC(CO)(C(=O)OC1C[N+]2(C)CCC1CC2)c1ccccc1 (stereo not given) do in these assays?
A3A deaminase: 56; APOBEC3G inh: inactive; CAL PDZ FP-1: inactive; Keap1-Nrf2 PPI: inactive; C-LANA FP: inactive; CAL PDZ FP-2: inactive; A3A conf: 70; UDG A3A counter: inactive

What do the screens show for `O=C1NC(=S)NC(=O)C1c1ccccc1`?
CAL PDZ FP-1: inactive; Keap1-Nrf2 PPI: inactive; C-LANA FP: inactive; CAL PDZ FP-2: inactive

How did CN(C)CC1CCCCC1OC(=O)Cc1ccc(Cl)c([N+](=O)[O-])c1 (stereo not given) do in these assays?
A3A deaminase: 55; APOBEC3G inh: inactive; CAL PDZ FP-1: inactive; Keap1-Nrf2 PPI: inactive; C-LANA FP: inactive; CAL PDZ FP-2: inactive; A3A conf: 74; UDG A3A counter: inactive

How did CC(=O)OC1C=CC2[C@H]3Cc4ccc(O)c5c4[C@@]2(CCN3C)C1O5 (stereo not given in full) do in these assays?
A3A deaminase: inactive; APOBEC3G inh: inactive; CAL PDZ FP-1: inactive; Keap1-Nrf2 PPI: inactive; C-LANA FP: inactive; CAL PDZ FP-2: inactive

Results for Cc1cc(O)c(CN2CCN(c3ccccc3)CC2)cc1C ?
A3A deaminase: inactive; APOBEC3G inh: inactive; CAL PDZ FP-1: inactive; Keap1-Nrf2 PPI: inactive; C-LANA FP: inactive; CAL PDZ FP-2: inactive

Results for COc1ccc(C(C)=O)cc1CN1CC=C(c2ccccc2)CC1 ?
A3A deaminase: 56; APOBEC3G inh: inactive; Keap1-Nrf2 PPI: inactive; C-LANA FP: inactive; CAL PDZ FP-2: inactive; A3A conf: 33; UDG A3A counter: inactive

Results for COC(=O)C1=C(c2c(C)noc2C)C[C@@H]2CC[C@H]1N2C(=O)NCCOc1ccc(OC)cc1 ?
A3A deaminase: inactive; APOBEC3G inh: inactive; CAL PDZ FP-1: inactive; Keap1-Nrf2 PPI: inactive; C-LANA FP: inactive; CAL PDZ FP-2: inactive

Results for C[N+]1(C)CCN(c2ccccc2)CC1 ?
A3A deaminase: 73; APOBEC3G inh: inactive; CAL PDZ FP-1: inactive; Keap1-Nrf2 PPI: inactive; C-LANA FP: inactive; CAL PDZ FP-2: inactive; A3A conf: 78; UDG A3A counter: inactive

What do the screens show for `CCN(CC)P(=O)(c1n(CC)cc[n+]1CC)N(CC)CC`?
A3A deaminase: 86; APOBEC3G inh: inactive; CAL PDZ FP-1: inactive; Keap1-Nrf2 PPI: inactive; C-LANA FP: inactive; CAL PDZ FP-2: inactive; A3A conf: 73; UDG A3A counter: inactive

What do the screens show for `CCN(CC)C(=O)c1ccc2c(c1)C1C(Cl)C(Sc3ccccc3[N+](=O)[O-])CC1C(C(=O)O)N2` (stereo not given)?
A3A deaminase: inactive; APOBEC3G inh: inactive; CAL PDZ FP-1: inactive; Keap1-Nrf2 PPI: inactive; C-LANA FP: inactive; CAL PDZ FP-2: inactive

Results for CC(CN1CCOCC1)C(C#N)(c1ccccc1)c1ccccc1 (stereo not given) ?
CAL PDZ FP-1: inactive; Keap1-Nrf2 PPI: inactive; C-LANA FP: inactive; CAL PDZ FP-2: inactive
